Laboratory results from ChEMBL document CHEMBL3585335, “Isolation and Synthetic Diversification of Jadomycin 4-Amino-l-phenylalanine” (J Nat Prod, 2015).
Active and inactive are the calls of the source.

Columns and labels:
[1] = test system: NCI-H23; experiment: Cytotoxicity against human NCI-H23 cells assessed as cell growth at 1 x 10^-5 M; format: functional, cell-based
Procedure, shortened: (§1)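 Run by the NCI Developmental Therapeutics Program (DTP) as its one-dose screen across the 60 human tumour cell line panel.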

[2] = test system: Hs-578T; experiment: Cytotoxicity against human Hs578T cells assessed as cell growth at 1 x 10^-5 M; format: functional, cell-based; procedure, shortened: as §1
[3] = test system: T47D; experiment: Cytotoxicity against human T47D cells assessed as cell growth at 1 x 10^-5 M; format: functional, cell-based
Procedure, shortened: (§2)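 Tested by the NCI Developmental Therapeutics Program in its one-dose screen across the 60 human tumour cell line panel.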

[4] = test system: SF-539; experiment: Cytotoxicity against human SF539 cells assessed as cell growth at 1 x 10^-5 M; format: functional, cell-based; procedure, shortened: as §1
[5] = test system: SK-OV-3; experiment: Cytotoxicity against human SKOV3 cells assessed as cell growth at 1 x 10^-5 M; format: functional, cell-based; procedure, shortened: as §1
[6] = test system: OVCAR-8; experiment: Cytotoxicity against human OVCAR8 cells assessed as cell growth at 1 x 10^-5 M; format: functional, cell-based; procedure, shortened: as §1
[7] = test system: HCC 2998; experiment: Cytotoxicity against human HCC2998 cells assessed as cell growth at 1 x 10^-5 M; format: functional, cell-based; procedure, shortened: as §1
[8] = test system: Escherichia coli; experiment: Effect on Copper-mediated Escherichia coli pUC19 DNA cleavage at 100 uM by gel-electrophoresis analysis
[9] = test system: ACHN; experiment: Cytotoxicity against human ACHN cells assessed as cell growth at 1 x 10^-5 M; format: functional, cell-based; procedure, shortened: as §1
[10] = test system: NCI-H522; experiment: Cytotoxicity against human NCI-H522 cells assessed as cell growth at 1 x 10^-5 M; format: functional, cell-based; procedure, shortened: as §1
[11] = test system: DU-145; experiment: Cytotoxicity against human DU145 cells assessed as cell growth at 1 x 10^-5 M; format: functional, cell-based; procedure, shortened: as §1
[12] = test system: LOX IMVI; experiment: Cytotoxicity against human LOXIMVI cells assessed as cell growth at 1 x 10^-5 M; format: functional, cell-based; procedure, shortened: as §1
[13] = test system: K562; experiment: Cytotoxicity against human K562 cells assessed as cell growth at 1 x 10^-5 M; format: functional, cell-based; procedure, shortened: as §1
[14] = test system: SF-295; experiment: Cytotoxicity against human SF295 cells assessed as cell growth at 1 x 10^-5 M; format: functional, cell-based; procedure, shortened: as §1
[15] = test system: HOP-62; experiment: Cytotoxicity against human HOP62 cells assessed as cell growth at 1 x 10^-5 M; format: functional, cell-based; procedure, shortened: as §1
[16] = test system: TK-10; experiment: Cytotoxicity against human TK10 cells assessed as cell growth at 1 x 10^-5 M; format: functional, cell-based; procedure, shortened: as §2
[17] = test system: HT-29; experiment: Cytotoxicity against human HT-29 cells assessed as cell growth at 1 x 10^-5 M; format: functional, cell-based; procedure, shortened: as §1
[18] = test system: A549; experiment: Cytotoxicity against human A549 cells assessed as cell growth at 1 x 10^-5 M; format: functional, cell-based; procedure, shortened: as §1
[19] = test system: HCT-116; experiment: Cytotoxicity against human HCT116 cells assessed as cell growth at 1 x 10^-5 M; format: functional, cell-based; procedure, shortened: as §1
[20] = test system: NCI/ADR-RES; experiment: Cytotoxicity against human NCI-ADR-RES cells assessed as cell growth at 1 x 10^-5 M; format: functional, cell-based; procedure, shortened: as §1
[21] = test system: SF-268; experiment: Cytotoxicity against human SF268 cells assessed as cell growth at 1 x 10^-5 M; format: functional, cell-based; procedure, shortened: as §1
[22] = test system: MDA-MB-231; experiment: Cytotoxicity against human MDA-MB-231 cells assessed as cell growth at 1 x 10^-5 M; format: functional, cell-based; procedure, shortened: as §1
[23] = test system: CCRF-CEM; experiment: Cytotoxicity against human CCRF-CEM cells assessed as cell growth at 1 x 10^-5 M; format: functional, cell-based; procedure, shortened: as §1
[24] = test system: OVCAR-4; experiment: Cytotoxicity against human OVCAR4 cells assessed as cell growth at 1 x 10^-5 M; format: functional, cell-based; procedure, shortened: as §1
[25] = test system: MOLT-4; experiment: Cytotoxicity against human MOLT4 cells assessed as cell growth at 1 x 10^-5 M; format: functional, cell-based; procedure, shortened: as §1
[26] = test system: NCI-H322M; experiment: Cytotoxicity against human NCI-H322M cells assessed as cell growth at 1 x 10^-5 M; format: functional, cell-based; procedure, shortened: as §1
[27] = test system: UACC-257; experiment: Cytotoxicity against human UACC257 cells assessed as cell growth at 1 x 10^-5 M; format: functional, cell-based; procedure, shortened: as §2
[28] = test system: Escherichia coli; experiment: Effect on Copper-mediated Escherichia coli pBR322 DNA cleavage at 100 uM by gel-electrophoresis analysis
[29] = test system: HCT-15; experiment: Cytotoxicity against human HCT15 cells assessed as cell growth at 1 x 10^-5 M; format: functional, cell-based; procedure, shortened: as §1
[30] = test system: MCF7; experiment: Cytotoxicity against human MCF7 cells assessed as cell growth at 1 x 10^-5 M; format: functional, cell-based; procedure, shortened: as §1
[31] = test system: U-251; experiment: Cytotoxicity against human U251 cells assessed as cell growth at 1 x 10^-5 M; format: functional, cell-based; procedure, shortened: as §2
[32] = test system: SR; experiment: Cytotoxicity against human SR cells assessed as cell growth at 1 x 10^-5 M; format: functional, cell-based; procedure, shortened: as §1
[33] = test system: MDA-MB-468; experiment: Cytotoxicity against human MDA-MB-468 cells assessed as cell growth at 1 x 10^-5 M; format: functional, cell-based; procedure, shortened: as §1
[34] = test system: Malme-3M; experiment: Cytotoxicity against human MALME-3M cells assessed as cell growth at 1 x 10^-5 M; format: functional, cell-based; procedure, shortened: as §1
[35] = test system: PC-3; experiment: Cytotoxicity against human PC3 cells assessed as cell growth at 1 x 10^-5 M; format: functional, cell-based; procedure, shortened: as §1
[36] = test system: SK-MEL-2; experiment: Cytotoxicity against human SK-MEL-2 cells assessed as cell growth at 1 x 10^-5 M; format: functional, cell-based; procedure, shortened: as §1
[37] = test system: NCI-H460; experiment: Cytotoxicity against human NCI-H460 cells assessed as cell growth at 1 x 10^-5 M; format: functional, cell-based; procedure, shortened: as §1
[38] = test system: KM12; experiment: Cytotoxicity against human KM12 cells assessed as cell growth at 1 x 10^-5 M; format: functional, cell-based; procedure, shortened: as §1
[39] = test system: SK-MEL-28; experiment: Cytotoxicity against human SK-MEL-28 cells assessed as cell growth at 1 x 10^-5 M; format: functional, cell-based; procedure, shortened: as §1
[40] = test system: UACC-62; experiment: Cytotoxicity against human UACC62 cells assessed as cell growth at 1 x 10^-5 M; format: functional, cell-based; procedure, shortened: as §2
[41] = test system: SNB-19; experiment: Cytotoxicity against human SNB19 cells assessed as cell growth at 1 x 10^-5 M; format: functional, cell-based; procedure, shortened: as §1
[42] = test system: CAKI-1; experiment: Cytotoxicity against human Caki1 cells assessed as cell growth at 1 x 10^-5 M; format: functional, cell-based; procedure, shortened: as §1
[43] = test system: SW-620; experiment: Cytotoxicity against human SW620 cells assessed as cell growth at 1 x 10^-5 M; format: functional, cell-based; procedure, shortened: as §2
[44] = test system: COLO 205; experiment: Cytotoxicity against human COLO205 cells assessed as cell growth at 1 x 10^-5 M; format: functional, cell-based; procedure, shortened: as §1
[45] = test system: BT-549; experiment: Cytotoxicity against human BT549 cells assessed as cell growth at 1 x 10^-5 M; format: functional, cell-based; procedure, shortened: as §1
[46] = test system: UO-31; experiment: Cytotoxicity against human UO31 cells assessed as cell growth at 1 x 10^-5 M; format: functional, cell-based; procedure, shortened: as §2
[47] = test system: OVCAR-5; experiment: Cytotoxicity against human OVCAR5 cells assessed as cell growth at 1 x 10^-5 M; format: functional, cell-based; procedure, shortened: as §1
[48] = test system: HL-60(TB); experiment: Cytotoxicity against human HL-60(TB) cells assessed as cell growth at 1 x 10^-5 M; format: functional, cell-based
Procedure, shortened: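 Run by the NCI Developmental Therapeutics Program (DTP) within its 60 human tumour cell line one-dose screen.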

[49] = test system: A498; experiment: Cytotoxicity against human A498 cells assessed as cell growth at 1 x 10^-5 M; format: functional, cell-based; procedure, shortened: as §1
[50] = test system: OVCAR-3; experiment: Cytotoxicity against human OVCAR3 cells assessed as cell growth at 1 x 10^-5 M; format: functional, cell-based; procedure, shortened: as §1
[51] = test system: NCI-H226; experiment: Cytotoxicity against human NCI-H226 cells assessed as cell growth at 1 x 10^-5 M; format: functional, cell-based; procedure, shortened: as §1
[52] = test system: RXF 393; experiment: Cytotoxicity against human RXF393 cells assessed as cell growth at 1 x 10^-5 M; format: functional, cell-based; procedure, shortened: as §1
[53] = test system: HOP-92; experiment: Cytotoxicity against human HOP92 cells assessed as cell growth at 1 x 10^-5 M; format: functional, cell-based; procedure, shortened: as §1
[54] = test system: SNB-75; experiment: Cytotoxicity against human SNB75 cells assessed as cell growth at 1 x 10^-5 M; format: functional, cell-based; procedure, shortened: as §1
[55] = test system: MDA-MB-435; experiment: Cytotoxicity against human MDA-MB-435 cells assessed as cell growth at 1 x 10^-5 M; format: functional, cell-based; procedure, shortened: as §1
[56] = test system: 786-0; experiment: Cytotoxicity against human 786-0 cells assessed as cell growth at 1 x 10^-5 M; format: functional, cell-based; procedure, shortened: as §1
[57] = test system: IGROV-1; experiment: Cytotoxicity against human IGROV1 cells assessed as cell growth at 1 x 10^-5 M; format: functional, cell-based; procedure, shortened: as §1
[58] = test system: Escherichia coli; experiment: Effect on photodynamic inactivation in Escherichia coli pUC19 DNA assessed as photo-mediated DNA cleavage at 10 to 100 uM by ethidium bromide gel-electrophoresis analysis
[59] = test system: M14; experiment: Cytotoxicity against human M14 cells assessed as cell growth at 1 x 10^-5 M; format: functional, cell-based; procedure, shortened: as §1
[60] = test system: SK-MEL-5; experiment: Cytotoxicity against human SK-MEL-5 cells assessed as cell growth at 1 x 10^-5 M; format: functional, cell-based; procedure, shortened: as §1
[61] = test system: SN12C; experiment: Cytotoxicity against human SN12C cells assessed as cell growth at 1 x 10^-5 M; format: functional, cell-based; procedure, shortened: as §1

CCCCCCCCC(=O)Nc1ccc(C[C@H]2C(=O)OC3c4cc(C)cc(O)c4C4=C(C(=O)c5c(O[C@H]6C[C@@H](O)[C@@H](O)[C@H](C)O6)cccc5C4=O)N32)cc1 (stereo partly specified)
inactive: growth inhibition (GI) [1] | growth inhibition (GI) [2] | growth inhibition (GI) [3] | growth inhibition (GI) [4] | growth inhibition (GI) [5] | growth inhibition (GI) [6] | growth inhibition (GI) [7] | Activity [8] | growth inhibition (GI) [9] | growth inhibition (GI) [10] | growth inhibition (GI) [11] | growth inhibition (GI) [12] | growth inhibition (GI) [13] | growth inhibition (GI) [14] | growth inhibition (GI) [15] | growth inhibition (GI) [16] | growth inhibition (GI) [17] | growth inhibition (GI) [18] | growth inhibition (GI) [19] | growth inhibition (GI) [20] | growth inhibition (GI) [21] | growth inhibition (GI) [22] | growth inhibition (GI) [23] | growth inhibition (GI) [24] | growth inhibition (GI) [25] | growth inhibition (GI) [26] | growth inhibition (GI) [27] | Activity [28] | growth inhibition (GI) [29] | growth inhibition (GI) [30] | growth inhibition (GI) [31] | growth inhibition (GI) [32] | growth inhibition (GI) [33] | growth inhibition (GI) [34] | growth inhibition (GI) [35] | growth inhibition (GI) [36] | growth inhibition (GI) [37] | growth inhibition (GI) [38] | growth inhibition (GI) [39] | growth inhibition (GI) [40] | growth inhibition (GI) [41] | growth inhibition (GI) [42] | growth inhibition (GI) [43] | growth inhibition (GI) [44] | growth inhibition (GI) [45] | growth inhibition (GI) [46] | growth inhibition (GI) [47] | growth inhibition (GI) [48] | growth inhibition (GI) [49] | growth inhibition (GI) [50] | growth inhibition (GI) [51] | growth inhibition (GI) [52] | growth inhibition (GI) [53] | growth inhibition (GI) [54] | growth inhibition (GI) [55] | growth inhibition (GI) [56] | growth inhibition (GI) [57] | Activity [58] | growth inhibition (GI) [59] | growth inhibition (GI) [60] | growth inhibition (GI) [61]
